{"source": "paper PMC11063762", "about": "(Molecular Cancer Therapeutics, 2024)", "key": {"[1]": {"test_system": "panel of receptors/transporters (n = 38)", "assay": "Off-target selectivity screening, receptor/transporter binding panel", "details": "up to 10 μmol/L"}, "panel of enzymes (n = 6)": {"test_system": "panel of enzymes (n = 6)", "assay": "Off-target selectivity screening, enzyme panel", "format": "biochemical", "details": "up to 10 μmol/L"}, "METAP2 [2]": {"biological_target": "T1, METAP2 (Homo sapiens, UniProt P50579)", "T1 sequence (P50579 whole entry)": "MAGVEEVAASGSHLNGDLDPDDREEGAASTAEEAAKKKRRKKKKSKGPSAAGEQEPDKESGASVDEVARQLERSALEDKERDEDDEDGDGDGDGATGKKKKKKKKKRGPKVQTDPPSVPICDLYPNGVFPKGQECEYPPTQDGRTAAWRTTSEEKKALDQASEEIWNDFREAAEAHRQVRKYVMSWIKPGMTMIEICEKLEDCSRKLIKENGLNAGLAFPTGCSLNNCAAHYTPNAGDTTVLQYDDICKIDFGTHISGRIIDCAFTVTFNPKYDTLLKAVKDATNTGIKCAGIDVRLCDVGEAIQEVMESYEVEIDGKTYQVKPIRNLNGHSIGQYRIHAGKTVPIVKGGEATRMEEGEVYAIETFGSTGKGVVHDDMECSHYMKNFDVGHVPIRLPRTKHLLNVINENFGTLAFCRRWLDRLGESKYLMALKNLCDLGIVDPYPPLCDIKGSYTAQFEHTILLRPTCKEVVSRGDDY", "assay": "METAP2 aminopeptidase enzyme activity assay", "format": "biochemical"}, "B16-F10 melanoma cells": {"test_system": "B16-F10 melanoma cells", "assay": "B16-F10 syngeneic lung metastasis model", "format": "in vivo, mouse", "details": "TNP-470 30 mg/kg every other day x 6, day 15", "in_short": "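Female C57BL/6NTac mice (8/group) received B16-F10 melanoma cells by tail vein. Cells were grown in DMEM with 5% FBS at 37°C under 5% CO2. Dosing began 24 h after injection: saline vehicle, test compound 25 mg/kg Q4D × 3, and a reference METAP2 inhibitor 30 mg/kg Q2D × 6. Lungs were excised on day 15 and visible metastases counted by stereomicroscope. Two-tailed Student t test.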"}, "HUVEC": {"test_system": "HUVEC", "assay": "HUVEC proliferation", "format": "cell-based, human", "details": "72 hours", "in_short": "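HUVEC were grown in EBM-2/EGM-2 with 2% FBS and 2X gentamicin, seeded at 5,000 cells/well and left overnight. Compounds were diluted in DMSO, then in the same medium (final DMSO 0.1%). After 72 h at 37°C, CellTiter 96 Aqueous One reagent was added for 3 h at 37°C and A490 read. The mean A490 of highest-concentration wells was subtracted, and IC50 came from a four-parameter variable-slope log(inhibitor)-response fit.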"}, "[3]": {"details": "cited from earlier work"}, "METAP1": {"biological_target": "METAP1 (Homo sapiens, UniProt P53582)", "assay": "METAP1 aminopeptidase enzyme activity assay", "format": "biochemical", "details": "up to 1000 nmol/L"}, "METAP2 [4]": {"biological_target": "T1, METAP2", "assay": "In vitro competition binding to METAP2", "details": "competition with biotinylated SDX-9280"}, "EO771 tumors": {"test_system": "EO771 tumors", "assay": "EO771 triple-negative breast cancer allograft model", "format": "in vivo, mouse", "details": "24 mg/kg SC, Q4D", "in_short": "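Female C57Bl/6j mice, ovariectomized at 4 weeks, had EO771 cells implanted into the fourth mammary fat pad at about 18 weeks under ether anesthesia. At about 20 mm3, mice (8/group) began s.c. vehicle (5% mannitol/water, Q4D) or test compound (24 mg/kg, Q4D × 4). Tumors were excised on day 15 and formalin-fixed, paraffin-embedded. Sections were immunostained for Ki67 or CD31, scored as positive cells per tissue area. Volume: two-way ANOVA with Sidak. Staining: unpaired t test.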"}, "cathepsin S (CTSS)": {"biological_target": "cathepsin S (CTSS) (Homo sapiens, UniProt P25774)", "sequence (P25774 115-331)": "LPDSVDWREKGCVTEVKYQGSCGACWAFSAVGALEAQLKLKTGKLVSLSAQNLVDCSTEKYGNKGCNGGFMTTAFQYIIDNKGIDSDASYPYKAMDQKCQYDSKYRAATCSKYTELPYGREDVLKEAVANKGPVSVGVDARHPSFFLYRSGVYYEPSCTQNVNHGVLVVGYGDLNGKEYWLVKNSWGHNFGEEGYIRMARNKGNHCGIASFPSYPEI", "assay": "Enzyme-mediated metabolism of SDX-7320 in vitro", "format": "in vitro ADME", "details": "0.5 mg/mL SDX-7320, 37°C, LC/MS"}, "CNS exposure": {"assay": "CNS exposure", "format": "in vivo", "details": "rat, intravenous, equimolar small molecule doses", "in_short": "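Plasma and CSF levels of the small-molecule inhibitor were measured in rats after intravenous dosing of the polymer conjugate, the free inhibitor or a comparator inhibitor, all at equimolar small-molecule doses. CSF was sampled near plasma Tmax. For the rapidly metabolised comparator, its active metabolite (M-IV) was measured rather than the parent.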"}, "[5]": {"assay": "Rat functional observation battery", "format": "in vivo", "details": "single dose 3, 10 and 30 mg/kg, 12 and 36 hours post-dose, GLP", "in_short": "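Under GLP, male experimentally naïve CD [Crl:CD(SD)] rats, about 8 weeks old, received a single s.c. dose of 3, 10 or 30 mg/kg (ten/group). A functional observation battery was run pre-dose (day −1) and at 12 and 36 h post-dose. Mortality, clinical observations and body weights were also recorded.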"}, "MDA-MB-231 tumors": {"test_system": "MDA-MB-231 tumors", "assay": "MDA-MB-231 TNBC model in chick embryos", "format": "in vivo, chick embryo", "details": "15, 90 μg", "in_short": "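MDA-MB-231 cells were inoculated into fertilized White Leghorn eggs on embryonic day E9. From E11, embryos received vehicle, test compound (15 or 90 μg, every four days, two doses) or paclitaxel positive control (2.1 μg, every other day, four doses). Metastatic invasion into the lower chorioallantoic membrane was assessed. Tumors were dissected on E19.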"}, "[6]": {"assay": "Particle size by dynamic light scattering", "format": "physicochemical", "details": "5% aqueous mannitol, monomodal"}, "[7]": {"test_system": "cathepsin isoforms L, H, C, K, and B", "assay": "Enzyme-mediated metabolism of SDX-7320 in vitro", "format": "in vitro ADME, human", "details": "0.5 mg/mL SDX-7320, 37°C, LC/MS"}, "BT-474 tumors [8]": {"test_system": "BT-474 tumors", "assay": "RNA sequencing of BT-474 xenograft tumors", "format": "in vivo, mouse", "details": "12 mg/kg, RNA-seq versus vehicle", "in_short": "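Orthotopic BT-474 tumors came from estrogen-supplemented nude mice dosed s.c. every four days with 12 mg/kg test compound (n = 5) or vehicle (n = 6). At necropsy, tumor portions were snap-frozen and stored at −80°C for RNA isolation and sequencing. Differentially expressed genes versus vehicle were identified, then pathway enrichment analysis was run (pathways with P ≤ 0.01 reported).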"}, "BT-474 tumors [9]": {"test_system": "BT-474 tumors", "assay": "BT-474 HER-2+, estrogen receptor-positive breast cancer xenograft model", "format": "in vivo, mouse", "details": "6, 12 mg/kg, s.c., every four days", "in_short": "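Female athymic nude mice got a 90-day 0.72 mg β-estradiol pellet s.c. Three days later, 2 × 10^7 cells in 50% Matrigel/50% RPMI1640 went into the fourth mammary fat pad. Mice were randomized at tumors >95 mm3 (8/group). Test compound, freshly prepared in 5% mannitol/water, was given s.c. Q4D × 9. Tumor volume was analysed by mixed-effects model with Dunnett comparisons.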"}, "[10]": {"assay": "Long-term chemical stability at ambient conditions", "format": "physicochemical"}}, "note": "Entries after “also recorded” stand apart in the source; their conditions may differ.", "data": [{"compound": "CO[C@@H]1[C@H](OC(=O)N[C@H]2CC[C@H](N)CC2)CC[C@]2(CO2)[C@H]1[C@@]1(C)O[C@@H]1CC=C(C)C.O=S(=O)(O)c1ccccc1", "note": "(relative stereo) [SDX-9402, Fumagill-6-yl N-(trans-4-aminocyclohexyl)carbamate benzenesulfonic acid salt]", "values": [{"measurement": "Off-target activity at receptors/transporters", "setting": "[1]", "value": "No effect was observed"}, {"measurement": "Off-target activity at enzymes", "setting": "panel of enzymes (n = 6)", "value": "No effect was observed"}]}, {"compound": "CO[C@@H]1[C@H](OC(=O)NC(=O)CCl)CC[C@]2(CO2)[C@H]1[C@@]1(C)O[C@@H]1CC=C(C)C", "note": "[TNP-470, O-(chloroacetyl-carbamoyl) fumagillol]", "values": [{"measurement": "time dependence of IC50 against METAP2", "setting": "METAP2 [2]; hallmark of irreversible enzyme inhibitors", "value": "time-dependent shifts in IC50"}, {"measurement": "outgrowth of B16-F10 melanoma cells in the lungs", "setting": "B16-F10 melanoma cells", "value": "identical degree of inhibition"}, {"measurement": "fold less potent than SDX-7539 in HUVEC growth", "setting": "HUVEC", "value": "approximately 3 fold"}, {"measurement": "potency in vitro, fold higher than the natural product fumagillin", "setting": "[3]", "value": 50, "unit": "fold"}, {"measurement": "Inhibition of METAP1 aminopeptidase activity", "setting": "METAP1", "value": "neither compound inhibited METAP1"}]}, {"compound": "Glycine, N-(2-methyl-1-oxo-2-propen-1-yl)glycyl-L-phenylalanyl-L-leucyl-, 4-nitrophenyl ester, polymer with N-(2-hydroxypropyl)-2-methyl-2-propenamide, reaction products with (3R,4S,5S,6R)-5-methoxy-4-[(2R,3R)-2-methyl-3-(3-methyl-2-buten-1-yl)-2-oxiranyl]-1-oxaspiro[2.5]oct-6-yl N-(trans-4-aminocyclohexyl)carbamate [SDX-7320]", "values": [{"measurement": "Inhibition of METAP2 aminopeptidase enzyme activity", "setting": "METAP2 [2]; up to 10 μg/ml", "value": "inactive"}, {"measurement": "binding to METAP2 by competition ELISA", "setting": "METAP2 [4]", "value": "inactive"}, {"measurement": "EO771 tumor growth", "setting": "EO771 tumors", "value": "significantly inhibited tumor growth"}, {"measurement": "CD31 staining of dissected EO771 tumors", "setting": "EO771 tumors; anti-angiogenic activity", "value": "reduced staining"}, {"measurement": "Ki67 staining of dissected EO771 tumors", "setting": "EO771 tumors; anti-proliferative activity", "value": "reduced staining"}, {"measurement": "release of SDX-7539 from SDX-7320 by cathepsin S", "setting": "cathepsin S (CTSS)", "value": "most active isoform; also recorded: highest activity"}, {"measurement": "CSF levels of SDX-7539 when dosed as the PDC compared with unconjugated small molecule or TNP-470", "setting": "CNS exposure", "value": "marked reduction in CSF levels"}, {"measurement": "neurobehavioral FOB findings", "setting": "[5]", "value": "No signs of abnormal CNS-related behavioral toxicity; also recorded: no significant behavioral abnormalities"}, {"measurement": "metastasis of MDA-MB-231 tumors (human DNA in lower chorioallantoic membrane)", "setting": "MDA-MB-231 tumors; every four days, two doses", "value": "significantly inhibited metastasis"}, {"measurement": "MDA-MB-231 tumor blood vessel density (angiogenesis)", "setting": "MDA-MB-231 tumors; two days prior to termination", "value": "significant decrease in blood vessel density"}, {"measurement": "particle size distribution Z-average", "setting": "[6]", "value": 10, "unit": "nm"}, {"measurement": "release of SDX-7539 from SDX-7320 by cathepsins L, H, C, K, and B", "setting": "[7]", "value": "catalytic activity against SDX-7320"}, {"measurement": "expression of hypoxia-regulated genes including HIF1α in BT-474 tumors", "setting": "BT-474 tumors [8]", "value": "significantly reduced"}, {"measurement": "inhibition of BT-474 tumor growth", "setting": "BT-474 tumors [9]", "value": "significant, dose-dependent inhibition"}, {"measurement": "long-term chemical stability", "setting": "[10]", "value": "> 48", "unit": "months"}]}]}
